# Results: PubChem BioAssay AID624399 (The Scripps Research Institute Molecular Screening Center, 2012)
# The source made the active and inactive calls.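 How the source made its calls: active means increase in reporter activity of 20% or more; inactive means increase below 20%, or a negative response.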
# System: BG1Luc4E2 cells, ERE-luciferase luminescence, 24 h
# Experiment: estrogenic induction of ERE reporter expression – BG1Luc4E2 ovarian carcinoma cells, luminescence, counter-screen for AHR activator project, late-stage follow-up (AID 624399)
# Settings: at 10 µM; active compounds read high
# Summary of the method: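 Assay system: BG1Luc4E2 cells, firefly luciferase reporter under two synthetic EREs; Controls: 17β-estradiol at 1 nM as positive control; Measured by: firefly luciferase luminescence measured after cell lysis; Evaluation: maximum % reporter activation; Timing: 24 h compound exposure at 37 °C after 5-day depletion; Compound: single test concentration of 10 µM per compound.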
row,SMILES,activation
1,Cc1cc(Nc2ccc(F)cc2)nc(N)n1,-2.7% (inactive)
2,COc1ccc(Nc2cc(Cl)nc(N)n2)cc1,2.2% (inactive)
3,Cc1ccc(-c2cc(-c3ccc(Cl)cc3)n[nH]2)c(O)c1,3.2% (inactive)
4,COc1ccc(NC(=O)c2ccc(C(=O)Nc3ccc(OC)cc3OC)nc2)c(OC)c1,-0.5% (inactive)
5,O=C(CSc1nc2ccccc2s1)Nc1ccccn1,-1% (inactive)
6,Nc1nc(Cl)cc(Nc2ccc(Oc3ccccc3)cc2)n1,3.3% (inactive)
7,Cc1ccc(O)c(-c2cc(-c3ccccc3Cl)[nH]n2)c1,11.6% (inactive)
8,COc1ccc(Cl)cc1NC(=O)c1ccc(C(=O)Nc2cc(Cl)ccc2OC)nc1,-3.6% (inactive)
9,Cc1csc(SCC(=O)Nc2ccccn2)n1,-2.6% (inactive)
10,COc1ccc(-c2cc(-c3ccc(C)cc3O)[nH]n2)cc1,-7.2% (inactive)
11,COc1ccc(O)c(-c2cc(-c3cccs3)[nH]n2)c1,-3% (inactive)
12,Cc1cccc(NC(=O)c2cc(-c3ccc(C)cc3O)n[nH]2)c1,1.8% (inactive)
13,Cc1ccc(NC(=O)c2ccc(C(=O)Nc3ccc(C)cc3C)nc2)c(C)c1,-1.6% (inactive)
14,O=C(CSc1nc2ccccc2s1)Nc1ccc(Cl)cn1,-2% (inactive)
15,COc1ccc(Nc2cc(Cl)nc(N)n2)cc1OC,13.6% (inactive)
16,Cc1ccc(-c2cc(-c3ccc(F)cc3)n[nH]2)c(O)c1,5.8% (inactive)
17,CCOC(=O)c1c(C)nn(-c2cc(Cl)ccc2Cl)c1C,-3.3% (inactive)
18,Cc1ccc(-c2cc(-c3cccc(F)c3)n[nH]2)c(O)c1,3.8% (inactive)
19,Cc1ccnc(NC(=O)CSc2nc3ccccc3s2)c1,-3.7% (inactive)
20,Cc1cc(Br)cc(C)c1Nc1ccnc(Nc2ccc(C#N)cc2)n1,-3.5% (inactive)
21,CN(Cc1cc(-c2cccs2)n[nH]1)Cc1coc2ccccc2c1=O,-2.6% (inactive)
22,CCOc1ccccc1NC(=O)c1ccc(C(=O)Nc2ccccc2OCC)nc1,-2.8% (inactive)
23,O=C(CSc1nc(-c2ccc(F)cc2)cs1)Nc1ccccn1,1% (inactive)
24,Nc1nc(Cl)cc(Nc2ccccc2F)n1,-0.9% (inactive)
25,Cc1cccc(C)c1NC(=O)c1ccc(C(=O)Nc2c(C)cccc2C)nc1,-5.1% (inactive)
